Publication PMC4229637 (British Journal of Cancer, 2014)
Like-named read-outs stand apart in the source and are kept apart here. Values belong to the molecule of their own block, whether it stands above or below them.

How the values were obtained:
[1] = MK-0752 plasma concentration; assay type: in vivo, human
Outline: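 Test compound was given orally at 1800 mg once weekly with IV anti-IGF-1R antibody once weekly, in 28-day cycles. Pre-dose plasma was taken weekly during cycle 1 and on day 1 of subsequent cycles. Plasma levels were quantified by validated HPLC-MS/MS.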

patients = details: cited from earlier work; for main toxicities: single agent phase I
[2] = MK-2206 plasma concentration; assay type: in vivo, human; details: for Plasma MK-2206, Median / Plasma MK-2206, Range: cycle 1 day 8
AKT1 = details: read-out: IC50 AKT1; ref Yap et al, 2011; cited from earlier work
AKT3 = details: read-out: IC50 AKT3; ref Yap et al, 2011; cited from earlier work
[3] = ref Biondo et al, 2011, Yap et al; cited from earlier work
AKT2 = details: read-out: IC50 AKT2; ref Yap et al, 2011; cited from earlier work
[4] = Ridaforolimus concentration in whole blood; assay type: in vivo, human; details: cycle 1 day 8; Dalotuzumab (10 mg kg^–1 QW)+ridaforolimus (20 mg QD × 5); N=4; some samples up to 2.5 h post dose
[5] = Dalotuzumab concentration in serum; assay type: in vivo, human; details: for Serum dalotuzumab, Median / Serum dalotuzumab, Range: cycle 1 day 8
[6] = cycle 1 day 8, Dalotuzumab (7.5 mg kg^–1 QW)+MK-0752 (1800 mg QW), N=3
[7] = Dalotuzumab (10 mg kg^–1 QW)+MK-2206 (90 mg QW), N=3
[8] = Dalotuzumab (10 mg kg^–1 QW)+MK-2206 (135 mg QW), N=8
[9] = Dalotuzumab (10 mg kg^–1 QW)+MK-2206 (150 mg QW), N=10
[10] = Dalotuzumab (10 mg kg^–1 QW)+MK-2206 (200 mg QW), N=3
[11] = Dalotuzumab (7.5 mg kg^–1 QW)+MK-0752 (1800 mg QW), N=4
[12] = Dalotuzumab (10 mg kg^–1 QW)+MK-0752 (1800 mg QW), N=11
[13] = Dalotuzumab (10 mg kg^–1 QW)+ridaforolimus (20 mg QD × 5), N=2
[14] = phase I clinical trial of single-agent dalotuzumab, ref Atzori et al, 2011

Plasma MK-0752, Median [1, 6]: 8.06 μmol l^–1
Plasma MK-0752, Range [1, 6]: 1.49–11.6 μmol l^–1
Plasma MK-0752, Median ([1]; cycle 1 day 8, Dalotuzumab (10 mg kg^–1 QW)+MK-0752 (1800 mg QW), N=11): 1.63 μmol l^–1
plasma trough levels, patients receiving 7.5 mg kg^–1 vs 10 mg kg^–1 dalotuzumab ([1]; weekly dosing with 1800 mg MK-0752): comparable
Molecule: O=C(O)CC[C@H]1CC[C@@](c2cc(F)ccc2F)(S(=O)(=O)c2ccc(Cl)cc2)CC1 [MK-0752]
main toxicities (patients; ref Krop et al, 2012): fatigue, nausea, and diarrhoea

dose proportional increase of Ctrough levels ([2]; MK-2206 90, 135, 150, and 200 mg QW): not discernible
Plasma MK-2206, Median [2, 7]: 12.9 nmol l^–1
Plasma MK-2206, Range [2, 7]: 10.3–20.4 nmol l^–1
Plasma MK-2206, Median [2, 8]: 29.1 nmol l^–1
Plasma MK-2206, Range [2, 8]: 0.687–41.1 nmol l^–1
Plasma MK-2206, Median [2, 9]: 9.08 nmol l^–1
Plasma MK-2206, Range [2, 9]: 0.736–26.7 nmol l^–1
Plasma MK-2206, Median [2, 10]: 37.6 nmol l^–1
Plasma MK-2206, Range [2, 10]: 20.3–50.9 nmol l^–1
Molecule: NC1(c2ccc(-c3nc4ccn5c(=O)[nH]nc5c4cc3-c3ccccc3)cc2)CCC1 [MK-2206]
IC50 (AKT3): 65 nM
half-life [3]: 40 to 100 h
IC50 (AKT2): 12 nM
main toxicities (patients; ref Biondo et al, 2011, Yap et al): rash, nausea, vomiting, diarrhoea, and hyperglycaemia
RP2D (patients; single agent, weekly, ref Biondo et al, 2011): 135 to 200 mg

Whole blood ridaforolimus, Median [4]: 86.7 ng ml^–1
Whole blood ridaforolimus, Range [4]: 3.12–184 ng ml^–1
Molecule: CO[C@H]1C[C@@H]2CC[C@@H](C)[C@@](O)(O2)C(=O)C(=O)N2CCCC[C@H]2C(=O)O[C@H]([C@H](C)C[C@@H]2CC[C@@H](OP(C)(C)=O)[C@H](OC)C2)CC(=O)[C@H](C)/C=C(\C)[C@@H](O)[C@@H](OC)C(=O)[C@H](C)C[C@H](C)/C=C/C=C/C=C/1C [Ridaforolimus]
RP2D (patients; IV, 5 days every 2 weeks, ref Mita et al, 2008): 12.5 mg daily
Main adverse events (patients; single agent phase I trials, ref Mita et al, 2013, Mita et al, 2008): mucositis, fatigue, rash, nausea, diarrhoea, myelosuppression, and dyslipidaemia

Molecule: Dalotuzumab: humanised IgG1 monoclonal antibody that binds IGF-1R
Serum dalotuzumab, Median [5, 11]: 39.3 μg ml^–1
Serum dalotuzumab, Range [5, 11]: 16.7–91.7 μg ml^–1
Serum dalotuzumab, Median [5, 12]: 41.7 μg ml^–1
Serum dalotuzumab, Range [5, 12]: 5.69–97.9 μg ml^–1
Serum dalotuzumab, Median [5, 7]: 33.8 μg ml^–1
Serum dalotuzumab, Range [5, 7]: 29.3–56.6 μg ml^–1
Serum dalotuzumab, Median [5, 8]: 52.2 μg ml^–1
Serum dalotuzumab, Range [5, 8]: 45.2–102 μg ml^–1
Serum dalotuzumab, Median [5, 9]: 63.5 μg ml^–1
Serum dalotuzumab, Range [5, 9]: 43.7–86.4 μg ml^–1
Serum dalotuzumab, Median [5, 10]: 52.3 μg ml^–1
Serum dalotuzumab, Range [5, 10]: 45.4–92.3 μg ml^–1
Serum dalotuzumab, Median [5, 13]: 49.6 μg ml^–1
Serum dalotuzumab, Range [5, 13]: 32.5–66.7 μg ml^–1
Trough concentrations (Ctrough) after the first administration ([5]; dalotuzumab 7.5 and 10 mg kg^–1, generally exceeded the target threshold level): > 25 μg ml^–1
Maximum tolerated dose (MTD) (patients; [14]): not reached
most common adverse events (patients; [14]): fatigue, hyperglycaemia, and back pain
recommended phase II dose (RP2D) (patients; [14]): 10 mg kg^–1 per week
